Activity calls are given as the source filed them. The calls are words filed in the database; no cut-off is given here.
Tests used:
[1] = Growth inhibition of MEL cells at 0.01 to 100 uM after 48 hrs relative to control; type: functional, Mus musculus
How it was run: (§1)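 MEL cells seeded at 1.0 x 10^5 cells/mL in DMEM with 10% v/v FBS and 1% PS, 37 °C, 5% CO2. Agents dissolved in DMSO (final DMSO below 0.5% v/v) and tested at 0.01–100 µM for 48 h. Cells counted by Neubauer hemocytometer. Growth given as percentage of untreated control.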

MEL [2] = assay: Growth inhibition of MEL cells after 48 hrs; type: functional, cell-based; details: Mus musculus; how it was run: as §1
[3] = Induction of cell differentiation in MEL cells at 100 uM after 96 hrs by benzidine staining; type: functional, Mus musculus
How it was run: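 MEL cells were seeded at 1.0 x 10^5 cells/mL in DMEM with 10% FBS and 1% PS at 37 °C, 5% CO2, then exposed to 100 µM agent in DMSO (final DMSO below 0.5% v/v) for 96 h. HMBA 5 mM served as positive control. Hb-producing cells were scored by benzidine-H2O2 staining and reported as percentage benzidine-positive.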

[4] = Upregulation of beta-major globin gene expression in MEL cells at 5 mM after 24 to 96 hrs by RT-PCR analysis; type: functional, cell-based; details: Mus musculus
How it was run: (§2)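 MEL cells were treated with 10^-4 M agent or 5 mM HMBA for 0, 24, 48, 72 and 96 h, with untreated cells as control. Cells were washed in PBS. Total cytoplasmic RNA (1 µg/reaction) was extracted by acid guanidinium thiocyanate-phenol-chloroform and run in one-step RT-PCR: 50 °C 30 min, 94 °C 2 min, then 30 cycles of 94/58/72 °C, then 72 °C 10 min. β-major globin primers were used with β-actin as internal control.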

MEL [5] = assay: Induction of cell differentiation in MEL cells assessed as hemoglobin accumulation at 5 mM by after 24 to 96 hrs by spectrophotometry; type: functional, cell-based; details: Mus musculus
How it was run: (§3)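 MEL cells (1.0 x 10^5 cells/mL, DMEM/10% FBS/1% PS, 37 °C, 5% CO2) were treated with 10^-4 M agent or 5 mM HMBA, alongside untreated controls. Total cellular Hb was measured spectrophotometrically in samples taken over a 24–96 h time course.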

[6] = Growth inhibition of MEL cells at 0.1 mM after 96 hrs; type: functional; details: Mus musculus, read-out: GI
How it was run: (§4)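 Exponentially growing MEL cells (1.0 x 10^5 cells/mL, DMEM/10% FBS/1% PS, 37 °C, 5% CO2) were exposed to 10^-4 M agent in DMSO. Untreated cultures served as control and HMBA 5 mM as reference. Samples were removed at various intervals up to 96 h and counted by hemocytometer. Growth was expressed as absolute number or as percentage of control.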

MEL [7] = assay: Growth inhibition of MEL cells at 0.1 mM; type: functional, cell-based; details: Mus musculus, TDE = time-dependent effect; how it was run: as §4
[8] = Upregulation of beta-major globin gene expression in MEL cells at 0.1 mM after 24 to 96 hrs by RT-PCR analysis; type: functional, cell-based; details: Mus musculus; how it was run: as §2
MEL [9] = assay: Induction of cell differentiation in MEL cells assessed as hemoglobin accumulation at 0.1 mM by after 24 to 96 hrs by spectrophotometry; type: functional, cell-based; details: Mus musculus; how it was run: as §3

Structure (SMILES) | growth inhibition (GI) [1] [%] | growth inhibition (GI) (MEL [2]) | Activity [3] [%] | Activity [4] | Activity (MEL [5]) | inhibition of growth at 100 µM [6] [%] | growth inhibition (GI) (MEL [7]) | Activity [8] | Activity (MEL [9])
CNC(=O)c1cccn1-c1nnn(CCCCCCn2nnc(-n3cccc3C(=O)NC)n2)n1 | 30 | Dose-dependent effect | 5 | – | – | – | – | – | –
c1ccn(-c2nnn(CCCCCCCn3nnc(-n4cccc4)n3)n2)c1 | 30 | Dose-dependent effect | 5 | – | – | – | – | – | –
CC(=O)NCCCCCCNC(C)=O | – | – | – | Active | Active | – | – | – | –
c1ccn(-c2nnn(CCCCCCn3nnc(-n4cccc4)n3)n2)c1 | 30 | Dose-dependent effect | 30 | – | – | > 75 | tde | Active | Active
c1ccn(-c2nnn(Cc3ccc(Cn4nnc(-n5cccc5)n4)cc3)n2)c1 | 30 | Dose-dependent effect | 5 | – | – | – | – | – | –
c1ccn(-c2nnn(CCCCCn3nnc(-n4cccc4)n3)n2)c1 | 30 | Dose-dependent effect | 5 | – | – | – | – | – | –

Reference: ChEMBL document CHEMBL1955744, “Bis-pyrrolyl-tetrazolyl derivatives as hybrid polar compounds: A case of lipophilic functional bioisosterism with bis-acetamides” (2012)
